{"source": "ChEMBL document CHEMBL2062375", "about": "“Discovery of an orally efficacious inhibitor of anaplastic lymphoma kinase” (J Med Chem, 2012)", "key": {"[1]": {"assay": "Half life in SCID mouse at 1 mg/kg, iv", "type": "ADME, organism-based", "parameters": "dose 1 mg/kg, route intravenous", "conditions": "in vivo", "outline": "(§1)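 Mouse PK. IV via the lateral tail vein in 3% DMSO/30% Solutol/67% PBS, or oral gavage in 100% PEG400, 100 μL dose volume, after an overnight fast. Trunk blood was taken from three mice per time point over 6 h. Plasma was acetonitrile-precipitated and analysed by LC-MS/MS. Parameters were derived noncompartmentally.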"}, "[2]": {"assay": "Plasma clearance in SCID mouse at 1 mg/kg, iv", "type": "ADME, organism-based", "parameters": "dose 1 mg/kg, route intravenous", "outline": "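Mouse IV PK: lateral tail vein dosing, 100 μL in 3% DMSO/30% Solutol/67% PBS; trunk blood from three mice per time point over 6 h. Plasma precipitated with acetonitrile, drug quantified by LCMS/MS against internal standard; noncompartmental analysis.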"}, "[3]": {"assay": "Volume of distribution in Sprague-Dawley rat at 1 mg/kg, iv", "type": "ADME, organism-based", "parameters": "dose 1 mg/kg, route intravenous", "conditions": "in vivo", "outline": "(§2)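 IV PK: rats via lateral tail vein (1 mL/kg; 3% DMSO/30% Solutol/67% PBS), serial tail-vein blood over 6 h. Dogs and monkeys via saphenous vein (0.5 mL/kg in 40% HPβCD), femoral-vein blood over 24 h. Acetonitrile protein precipitation, LCMS/MS; noncompartmental parameters from individual animals, n = 3, mean ± SEM.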"}, "[4]": {"assay": "Volume of distribution in cynomolgus monkey at 1 mg/kg, iv", "type": "ADME, organism-based, Macaca fascicularis", "parameters": "dose 1 mg/kg, route intravenous", "conditions": "in vivo", "outline": "as §2"}, "[5]": {"assay": "Cmax in SCID mouse at 10 mg/kg, po", "type": "ADME, organism-based", "parameters": "dose 10 mg/kg, route oral", "conditions": "in vivo", "outline": "as §1"}, "[6]": {"assay": "Tmax in SCID mouse at 10 mg/kg, po", "type": "ADME, organism-based", "parameters": "dose 10 mg/kg, route oral", "conditions": "in vivo", "outline": "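Mouse oral PK: overnight fast, gavage of 100 μL in 100% PEG400; trunk blood from three mice per time point over 6 h; plasma acetonitrile-precipitated and analysed by LCMS/MS, noncompartmental parameters.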"}, "[7]": {"assay": "Cmax in CD-1 mouse at 10 mg/kg, po", "type": "ADME, organism-based", "parameters": "dose 10 mg/kg, route oral", "conditions": "in vivo", "outline": "as §1"}, "[8]": {"assay": "Half life in CD-1 mouse at 10 mg/kg, po", "type": "ADME, organism-based", "parameters": "dose 10 mg/kg, route oral", "conditions": "in vivo", "outline": "as §1"}, "[9]": {"assay": "AUC in CD-1 mouse at 10 mg/kg, po", "type": "ADME, organism-based", "parameters": "dose 10 mg/kg, route oral", "conditions": "plasma", "outline": "as §1"}, "[10]": {"assay": "Cmax in Sprague-Dawley rat at 10 mg/kg, po", "type": "ADME, organism-based", "parameters": "dose 10 mg/kg, route oral", "conditions": "in vivo", "outline": "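Rat PK. IV via the lateral tail vein, 1 mL/kg in 3% DMSO/30% Solutol/67% PBS, or oral gavage at 5 mL/kg in 40% HPβCD, after an overnight fast. Serial tail-vein blood was taken into heparin over 6 h. Plasma was acetonitrile-precipitated and analysed by LC-MS/MS. Parameters were noncompartmental, n = 3, mean ± SEM.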"}, "[11]": {"assay": "Oral bioavailability in Sprague-Dawley rat at 10 mg/kg", "type": "ADME, organism-based", "conditions": "in vivo", "outline": "(§3)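 PK: overnight-fasted animals. Rat oral gavage 5 mL/kg in 40% HPβCD, serial tail-vein blood over 6 h. Dog oral gavage 1 mL/kg, monkey nasogastric 2 mL/kg, femoral-vein blood over 24 h. Plasma protein-precipitated with acetonitrile, LCMS/MS with internal standard; noncompartmental analysis, individual animals n = 3, mean ± SEM.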"}, "[12]": {"assay": "Tmax in cynomolgus monkey at 10 mg/kg, po", "type": "ADME, organism-based, Macaca fascicularis", "parameters": "dose 10 mg/kg, route oral", "conditions": "in vivo", "outline": "as §3"}, "[13]": {"assay": "Cmax in rat at 30 mg/kg, po", "type": "ADME, organism-based", "parameters": "dose 30 mg/kg, route oral", "conditions": "in vivo", "outline": "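Rat oral dose escalation at 10, 30, 55 and 100 mg/kg. Gavage at 5 mL/kg in 40% HPβCD after an overnight fast. Serial tail-vein blood was drawn into heparinized tubes. Plasma was protein-precipitated with acetonitrile and assayed by LC-MS/MS. Cmax and AUC0–12 were derived noncompartmentally; n = 2 at 10 mg/kg.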"}, "[14]": {"assay": "Drug level in SCID mouse tumor xenografted with human KARPAS299 cells expressing NPM-ALK at 30 mg/kg, po after 2 hrs by LC-MS/MS analysis", "type": "ADME, organism-based, Neoplasm, KARPAS-299", "parameters": "dose 30 mg/kg, route oral", "conditions": "read-out: Drug uptake"}, "[15]": {"assay": "Plasma concentration in SCID/beige mouse xenografted with human KARPAS299 cells expressing NPM-ALK at 10 mg/kg, po bid after 2 hrs post last dose by LC-MS/MS analysis", "type": "ADME, organism-based, KARPAS-299", "parameters": "dose 10 mg/kg, route oral", "outline": "(§4)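 Female SCID/beige mice (6–8 weeks), Karpas-299 cells implanted sc in left flank; at ~600 mm³ randomized (8–10/group), dosed orally in PEG400, 100 μL, b.i.d. for 12 days. Body weight every 2–3 days; plasma and tumor sampled 2 h after final dose, drug by LCMS/MS; Mann–Whitney rank sum statistics.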"}, "NB1643": {"tested_on": "NB1643", "assay": "Antitumor activity against human NB1643 cells expressing ALK mutant F1174L assessed as growth inhibition administered as po bid", "type": "functional, organism-based"}, "SH-SY5Y": {"tested_on": "SH-SY5Y", "assay": "Antitumor activity against human SH-SY5Y cells expressing ALK mutant R1275Q assessed as growth inhibition administered as po bid", "type": "functional, organism-based"}, "SK-N-AS": {"tested_on": "SK-N-AS", "assay": "Antitumor activity against human SK-N-AS cells expressing wild type ALK assessed as growth inhibition administered as po bid", "type": "functional, organism-based"}, "KARPAS-299": {"tested_on": "KARPAS-299", "assay": "Antitumor activity against human KARPAS299 cells expressing NPM-ALK xenografted in SCID mouse assessed as tumor regression at 30 mg/kg, po bid for 12 days", "type": "functional, organism-based", "parameters": "dose 30 mg/kg", "outline": "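Female SCID/beige mice, 6–8 weeks old, implanted sc in the left flank with exponentially growing Karpas-299 cells. At about 600 mm³ tumours, mice were randomized (8–10/group) and given PEG400 vehicle or compound orally b.i.d., 100 μL, for 12 days. Tumour volume (0.5236LW(L+W)/2) and body weight were recorded every 2–3 days; Mann–Whitney test. Plasma and tumour levels were measured by LC-MS/MS 2 h after the final dose, mean ± SEM.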"}, "Mus musculus": {"tested_on": "Mus musculus", "assay": "Toxicity in SCID mouse xenografted with human KARPAS299 cells expressing NPM-ALK assessed as overt toxicity at 10 to 30 mg/kg, po bid", "type": "organism-based, KARPAS-299", "parameters": "dose 10-30 mg/kg, route oral", "conditions": "in vivo", "outline": "as §4"}, "Rattus norvegicus": {"tested_on": "Rattus norvegicus", "assay": "Ratio of Cmax at 10 mg/kg, po to Cmax at 100 mg/kg, po in rat", "type": "ADME, organism-based", "conditions": "in vivo", "outline": "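Oral dose-escalation PK study in rats at 10, 30, 55 and 100 mg/kg. […] The ratio compares the 10 mg/kg value with the 100 mg/kg value.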"}, "[16]": {"assay": "Drug level in SCID mouse tumor xenografted with human KARPAS299 cells expressing NPM-ALK at 30 mg/kg, po after 6 hrs by LC-MS/MS analysis", "type": "ADME, organism-based, Neoplasm, KARPAS-299", "parameters": "dose 30 mg/kg, route oral", "conditions": "read-out: Drug uptake"}, "[17]": {"assay": "Plasma concentration in SCID/beige mouse xenografted with human KARPAS299 cells expressing NPM-ALK at 30 mg/kg, po bid after 2 hrs post last dose by LC-MS/MS analysis", "type": "ADME, organism-based, KARPAS-299", "parameters": "dose 30 mg/kg, route oral", "outline": "as §4"}, "Activated CDC42 kinase 1 [18]": {"molecular_target": "T1, Activated CDC42 kinase 1 (Homo sapiens, UniProt Q07912)", "assay": "Inhibition of human ACK1"}, "[19]": {"molecular_target": "NUAK family SNF1-like kinase 1 (Homo sapiens, UniProt O60285)", "sequence (O60285 whole entry)": "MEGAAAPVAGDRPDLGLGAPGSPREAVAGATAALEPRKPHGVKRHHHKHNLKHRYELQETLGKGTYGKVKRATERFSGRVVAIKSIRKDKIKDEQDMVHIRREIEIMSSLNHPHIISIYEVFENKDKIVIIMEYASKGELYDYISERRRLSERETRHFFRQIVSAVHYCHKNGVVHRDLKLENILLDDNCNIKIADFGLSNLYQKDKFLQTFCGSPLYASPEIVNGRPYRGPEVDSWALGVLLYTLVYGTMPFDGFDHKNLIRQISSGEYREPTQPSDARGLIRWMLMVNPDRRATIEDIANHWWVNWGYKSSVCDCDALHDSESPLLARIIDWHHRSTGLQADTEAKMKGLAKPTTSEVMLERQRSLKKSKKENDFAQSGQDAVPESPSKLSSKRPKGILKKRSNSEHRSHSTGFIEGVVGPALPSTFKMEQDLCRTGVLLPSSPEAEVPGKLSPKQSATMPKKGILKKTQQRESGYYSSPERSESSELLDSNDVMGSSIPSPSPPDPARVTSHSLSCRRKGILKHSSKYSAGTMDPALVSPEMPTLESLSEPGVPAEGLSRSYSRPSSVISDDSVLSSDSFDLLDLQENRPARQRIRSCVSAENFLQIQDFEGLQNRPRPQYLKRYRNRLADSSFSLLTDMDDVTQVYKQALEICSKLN", "assay": "Inhibition of human ARK5"}, "[20]": {"molecular_target": "Vascular endothelial growth factor receptor 3 (Homo sapiens, UniProt P35916)", "sequence (P35916 whole entry)": "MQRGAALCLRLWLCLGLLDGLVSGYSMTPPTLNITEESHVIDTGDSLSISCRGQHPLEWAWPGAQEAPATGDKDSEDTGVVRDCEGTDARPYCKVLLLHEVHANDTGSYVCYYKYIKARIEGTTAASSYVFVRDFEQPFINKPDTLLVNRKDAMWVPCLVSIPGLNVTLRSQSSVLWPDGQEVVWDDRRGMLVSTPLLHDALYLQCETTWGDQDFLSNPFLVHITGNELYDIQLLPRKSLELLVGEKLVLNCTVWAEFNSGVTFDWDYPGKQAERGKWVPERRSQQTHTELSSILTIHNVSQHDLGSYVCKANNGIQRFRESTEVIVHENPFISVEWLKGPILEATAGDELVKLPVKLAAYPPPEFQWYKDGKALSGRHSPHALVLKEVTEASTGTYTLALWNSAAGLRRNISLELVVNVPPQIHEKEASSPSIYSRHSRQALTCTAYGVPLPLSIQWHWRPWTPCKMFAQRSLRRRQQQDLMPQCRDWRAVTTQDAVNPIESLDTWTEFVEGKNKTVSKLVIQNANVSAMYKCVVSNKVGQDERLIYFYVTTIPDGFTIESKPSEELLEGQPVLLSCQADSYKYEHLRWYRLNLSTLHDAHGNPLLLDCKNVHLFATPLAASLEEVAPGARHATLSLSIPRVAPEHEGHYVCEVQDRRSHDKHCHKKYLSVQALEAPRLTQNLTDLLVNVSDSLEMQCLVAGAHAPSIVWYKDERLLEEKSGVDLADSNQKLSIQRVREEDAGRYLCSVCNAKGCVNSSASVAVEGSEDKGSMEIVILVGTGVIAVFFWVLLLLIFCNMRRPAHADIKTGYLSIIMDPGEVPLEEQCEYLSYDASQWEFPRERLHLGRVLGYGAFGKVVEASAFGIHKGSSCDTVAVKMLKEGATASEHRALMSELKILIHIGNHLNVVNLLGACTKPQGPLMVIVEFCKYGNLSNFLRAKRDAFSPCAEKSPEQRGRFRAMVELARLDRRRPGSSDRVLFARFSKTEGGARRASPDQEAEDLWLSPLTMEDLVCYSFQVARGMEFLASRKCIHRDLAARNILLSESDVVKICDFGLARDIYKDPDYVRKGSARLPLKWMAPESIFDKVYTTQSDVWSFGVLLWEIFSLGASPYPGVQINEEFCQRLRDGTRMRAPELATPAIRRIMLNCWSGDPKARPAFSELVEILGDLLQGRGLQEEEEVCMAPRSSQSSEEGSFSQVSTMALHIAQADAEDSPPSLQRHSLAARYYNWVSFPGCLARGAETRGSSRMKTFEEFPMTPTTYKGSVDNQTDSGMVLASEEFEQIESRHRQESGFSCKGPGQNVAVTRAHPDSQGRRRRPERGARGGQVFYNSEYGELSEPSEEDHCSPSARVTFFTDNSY", "assay": "Inhibition of human Flt4", "outline": "(§5)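 Millipore KinaseProfiler activity assays on a 259-kinase panel; kinases inhibited by ≥90% at 1 μM then taken to full IC50 determination.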"}, "[21]": {"molecular_target": "Ribosomal protein S6 kinase alpha-6 (Homo sapiens, UniProt Q9UK32)", "sequence (Q9UK32 whole entry)": "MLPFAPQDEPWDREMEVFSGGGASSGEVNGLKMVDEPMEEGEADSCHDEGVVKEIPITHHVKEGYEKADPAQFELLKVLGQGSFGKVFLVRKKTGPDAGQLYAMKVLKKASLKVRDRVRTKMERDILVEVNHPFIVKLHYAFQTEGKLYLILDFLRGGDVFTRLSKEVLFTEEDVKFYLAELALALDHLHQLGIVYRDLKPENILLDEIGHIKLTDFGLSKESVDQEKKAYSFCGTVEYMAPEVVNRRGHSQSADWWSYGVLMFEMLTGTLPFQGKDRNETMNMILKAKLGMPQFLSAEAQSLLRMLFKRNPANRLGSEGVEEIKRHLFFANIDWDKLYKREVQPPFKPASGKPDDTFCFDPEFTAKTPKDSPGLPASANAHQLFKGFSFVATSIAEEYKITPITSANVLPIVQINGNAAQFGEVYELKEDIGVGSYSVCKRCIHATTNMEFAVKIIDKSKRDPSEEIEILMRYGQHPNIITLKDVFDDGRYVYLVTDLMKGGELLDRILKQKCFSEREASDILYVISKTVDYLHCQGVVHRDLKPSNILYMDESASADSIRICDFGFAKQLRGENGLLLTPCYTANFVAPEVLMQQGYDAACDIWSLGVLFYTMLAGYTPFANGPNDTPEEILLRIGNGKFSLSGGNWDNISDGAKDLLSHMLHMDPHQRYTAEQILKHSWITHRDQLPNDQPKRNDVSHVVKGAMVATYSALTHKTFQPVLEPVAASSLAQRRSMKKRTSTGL", "assay": "Inhibition of human Rsk4", "outline": "as §5"}, "Activated CDC42 kinase 1 [22]": {"molecular_target": "T1, Activated CDC42 kinase 1", "conditions": "1 uM"}, "[23]": {"molecular_target": "Serine/threonine-protein kinase Chk2 (Homo sapiens, UniProt O96017)", "sequence (O96017 whole entry)": "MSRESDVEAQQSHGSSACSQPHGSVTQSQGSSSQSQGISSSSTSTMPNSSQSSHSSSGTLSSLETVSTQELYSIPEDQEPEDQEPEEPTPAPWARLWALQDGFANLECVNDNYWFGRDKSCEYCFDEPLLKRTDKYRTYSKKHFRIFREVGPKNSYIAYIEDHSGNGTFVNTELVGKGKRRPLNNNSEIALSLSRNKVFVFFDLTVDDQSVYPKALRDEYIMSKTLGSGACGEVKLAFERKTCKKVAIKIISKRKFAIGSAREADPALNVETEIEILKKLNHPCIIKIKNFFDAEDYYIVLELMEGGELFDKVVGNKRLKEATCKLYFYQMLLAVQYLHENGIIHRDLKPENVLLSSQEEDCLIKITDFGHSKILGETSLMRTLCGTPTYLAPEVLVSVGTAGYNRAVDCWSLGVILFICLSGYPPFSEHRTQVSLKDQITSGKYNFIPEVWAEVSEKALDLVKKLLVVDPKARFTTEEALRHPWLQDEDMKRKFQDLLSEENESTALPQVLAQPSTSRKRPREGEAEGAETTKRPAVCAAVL", "conditions": "1 uM"}}, "note": "pIC50: −log10 of the molar value. Active and inactive are the calls of the source. The rule behind the calls is not given here."}
{"smiles": "COc1c(Nc2ncc(Cl)c(N[C@H]3[C@@H](C(N)=O)[C@@H]4C=C[C@H]3C4)n2)ccc2c1CC[C@@H](N1CCOCC1)CC2", "values": [{"measurement": "half-life", "setting": "[1]", "value": 1.8, "unit": "h"}, {"measurement": "clearance", "setting": "[2]", "value": 6, "unit": "mL/min/kg"}, {"measurement": "Vd", "setting": "[3]", "value": 1.3, "unit": "L/kg"}, {"measurement": "Vd", "setting": "[4]", "value": 2.9, "unit": "L/kg"}, {"measurement": "Cmax", "setting": "[5]", "value": 2750, "unit": "ng/mL"}, {"measurement": "Tmax", "setting": "[6]", "value": 1, "unit": "h"}, {"measurement": "Cmax", "setting": "[7]", "value": 880, "unit": "ng/mL"}, {"measurement": "half-life", "setting": "[8]", "value": 2.3, "unit": "h"}, {"measurement": "AUC", "setting": "[9]", "value": 2990, "unit": "ng·h/mL"}, {"measurement": "Cmax", "setting": "[10]", "value": 599, "unit": "ng/mL"}, {"measurement": "bioavailability", "setting": "[11]", "value": 50, "unit": "%"}, {"measurement": "Tmax", "setting": "[12]", "value": 4.7, "unit": "h"}, {"measurement": "Cmax", "setting": "[13]", "value": 1010, "unit": "ng/mL"}, {"measurement": "concentration at 2 h", "setting": "[14]", "value": 2630, "unit": "ng/g"}, {"measurement": "concentration at 2 h", "setting": "[15]", "value": 1960, "unit": "ng/mL"}, {"measurement": "growth inhibition (GI)", "setting": "NB1643", "value": "Active"}, {"measurement": "growth inhibition (GI)", "setting": "SH-SY5Y", "value": "Active"}, {"measurement": "growth inhibition (GI)", "setting": "SK-N-AS", "value": "inactive"}, {"measurement": "Activity", "setting": "KARPAS-299", "value": "Active"}, {"measurement": "Activity", "setting": "Mus musculus", "value": "Non-toxic"}, {"measurement": "Ratio", "setting": "Rattus norvegicus", "value": 9}, {"measurement": "concentration at 6 h", "setting": "[16]", "value": 2870, "unit": "ng/g"}, {"measurement": "concentration at 2 h", "setting": "[17]", "value": 4270, "unit": "ng/mL"}, {"measurement": "pIC50", "setting": "Activated CDC42 kinase 1 [18]", "value": 7.39}, {"measurement": "pIC50", "setting": "[19]", "value": 7.59}, {"measurement": "pIC50", "setting": "[20]", "value": 7.32}, {"measurement": "pIC50", "setting": "[21]", "value": 7.72}, {"measurement": "inhibition", "setting": "Activated CDC42 kinase 1 [22]", "value": "> 90", "unit": "%"}, {"measurement": "inhibition", "setting": "[23]", "value": "> 90", "unit": "%"}]}
